ChEMBL document CHEMBL3352188, “Synthesis, antimicrobial and molecular docking studies of enantiomerically pure N-alkylated β-amino alcohols from phenylpropanolamines” (2014)
Converted amounts (≈) assume the structure as drawn. The source made the active and inactive calls. No cut-off for these calls is given here.

What was measured:
[1] = tested on: Salmonella enterica subsp. enterica serovar Paratyphi B; assay: Antimicrobial activity against Salmonella paratyphi B at 1 mg/disc after 24 hrs by disc diffusion assay; assay type: functional
Summary of the method: (§1)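 Disc diffusion on Mueller Hinton agar. Inoculum was grown in MHB for 24 h at 37 °C, swabbed onto the plates and dried for 10 min. Discs with 1 mg compound were left 30 min at room temperature for diffusion, then incubated at 37 °C for 24 h. Inhibition zone was read in mm; run twice. Solvent was the negative control, streptomycin the positive control.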

[2] = tested on: Malassezia pachydermatis; assay: Antimicrobial activity against Malassezia pachydermatis at 1 mg/disc after 24 hrs by disc diffusion assay; assay type: functional
[3] = tested on: Klebsiella pneumoniae; assay: Antimicrobial activity against Klebsiella pneumoniae MTCC 109 at 1 mg/disc after 24 hrs by disc diffusion assay; assay type: functional; summary of the method: as §1
[4] = tested on: Bacillus subtilis; assay: Antimicrobial activity against Bacillus subtilis MTCC 441 at 1 mg/disc after 24 hrs by disc diffusion assay; assay type: functional; summary of the method: as §1
[5] = tested on: Micrococcus luteus; assay: Antimicrobial activity against Micrococcus luteus MTCC 106 at 1 mg/disc after 24 hrs by disc diffusion assay; assay type: functional; summary of the method: as §1
[6] = tested on: Candida albicans; assay: Antimicrobial activity against Candida albicans MTCC 227 at 1 mg/disc after 24 hrs by disc diffusion assay; assay type: functional
[7] = tested on: Klebsiella aerogenes; assay: Antimicrobial activity against Enterobacter aerogenes MTCC 111 at 1 mg/disc after 24 hrs by disc diffusion assay; assay type: functional; summary of the method: as §1
[8] = tested on: Shigella flexneri; assay: Antimicrobial activity against Shigella flexneri MTCC 1457 at 1 mg/disc after 24 hrs by disc diffusion assay; assay type: functional; summary of the method: as §1
[9] = tested on: Proteus vulgaris; assay: Antimicrobial activity against Proteus vulgaris MTCC 1771 at 1 mg/disc after 24 hrs by disc diffusion assay; assay type: functional; summary of the method: as §1
[10] = tested on: Salmonella typhimurium; assay: Antimicrobial activity against Salmonella typhimurium MTCC 1251 at 1 mg/disc after 24 hrs by disc diffusion assay; assay type: functional, Salmonella enterica subsp. enterica serovar Typhimurium; summary of the method: as §1
[11] = tested on: Staphylococcus aureus; assay: Antimicrobial activity against Staphylococcus aureus MTCC 96 at 1 mg/disc after 24 hrs by disc diffusion assay; assay type: functional; summary of the method: as §1
[12] = tested on: Staphylococcus aureus; assay: Antimicrobial activity against […] Staphylococcus aureus MTCC 96 at 1 mg/disc after 24 hrs by disc diffusion assay; assay type: functional; summary of the method: as §1
[13] = tested on: Pseudomonas aeruginosa; assay: Antimicrobial activity against Pseudomonas aeruginosa MTCC 741 at 1 mg/disc after 24 hrs by disc diffusion assay; assay type: functional; summary of the method: as §1
[14] = tested on: Salmonella enterica subsp. enterica serovar Paratyphi B; assay: Antimicrobial activity against Salmonella paratyphi B after 24 hrs by two fold dilution method; assay type: functional
Summary of the method: (§2)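 Broth two-fold serial dilution in 96-well plates from 1000 to 7.81 µg/mL, compound in DMSO (2%). Inoculum was grown in MHB for 24 h at 37 °C; plates were incubated 24 h at 37 °C. 5 µL of broth was spotted onto MHA; MIC was the lowest concentration with no visible growth on agar. Streptomycin was the positive control.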

[15] = tested on: Micrococcus luteus; assay: Antimicrobial activity against Micrococcus luteus MTCC 106 after 24 hrs by two fold dilution method; assay type: functional; settings: MTCC 106, 24 h; summary of the method: as §2
[16] = tested on: Staphylococcus aureus; assay: Antimicrobial activity against methicillin-resistant Staphylococcus aureus MTCC 96 after 24 hrs by two fold dilution method; assay type: functional; settings: MTCC 96, 24 h; summary of the method: as §2
[17] = tested on: Pseudomonas aeruginosa; assay: Antimicrobial activity against Pseudomonas aeruginosa MTCC 741 after 24 hrs by two fold dilution method; assay type: functional; settings: MTCC 741, 24 h; summary of the method: as §2
[18] = tested on: Shigella flexneri; assay: Antimicrobial activity against Shigella flexneri MTCC 1457 after 24 hrs by two fold dilution method; assay type: functional; settings: MTCC 1457, 24 h; summary of the method: as §2
[19] = tested on: Klebsiella pneumoniae; assay: Antimicrobial activity against Klebsiella pneumoniae MTCC 109 after 24 hrs by two fold dilution method; assay type: functional; settings: MTCC 109, 24 h; summary of the method: as §2
[20] = tested on: Proteus vulgaris; assay: Antimicrobial activity against Proteus vulgaris MTCC 1771 after 24 hrs by two fold dilution method; assay type: functional; settings: MTCC 1771, 24 h; summary of the method: as §2
[21] = tested on: Staphylococcus aureus; assay: Antimicrobial activity against Staphylococcus aureus MTCC 96 after 24 hrs by two fold dilution method; assay type: functional; settings: MTCC 96, 24 h; summary of the method: as §2
[22] = tested on: Bacillus subtilis; assay: Antimicrobial activity against Bacillus subtilis MTCC 441 after 24 hrs by two fold dilution method; assay type: functional; settings: MTCC 441, 24 h; summary of the method: as §2
[23] = tested on: Klebsiella aerogenes; assay: Antimicrobial activity against Enterobacter aerogenes MTCC 111 after 24 hrs by two fold dilution method; assay type: functional; settings: MTCC 111, 24 h; summary of the method: as §2
[24] = tested on: Salmonella typhimurium; assay: Antimicrobial activity against Salmonella typhimurium MTCC 1251 after 24 hrs by two fold dilution method; assay type: functional, Salmonella enterica subsp. enterica serovar Typhimurium; settings: Salmonella enterica, MTCC 1251, 24 h; summary of the method: as §2
[25] = tested on: Candida albicans; assay: Antimicrobial activity against Candida albicans MTCC 227 after 48 to 72 hrs by two fold dilution method; assay type: functional
Summary of the method: (§3)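 Yeast was grown in Sabouraud dextrose broth at 28 °C for 48 h and tested per CLSI reference methods. Two-fold serial dilutions from 1000 to 7.81 µg/mL, compound in DMSO (2%), in 96-well plates, incubated 48–72 h at 28 °C. MIC was the lowest concentration with no visible fungal growth. Ketoconazole was the positive control.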

[26] = tested on: Malassezia pachydermatis; assay: Antimicrobial activity against Malassezia pachydermatis after 48 to 72 hrs by two fold dilution method; assay type: functional; summary of the method: as §3

| SMILES | inhibition zone (IZ) [1] | inhibition zone (IZ) [2] [mm] | inhibition zone (IZ) [3] | inhibition zone (IZ) [4] | inhibition zone (IZ) [5] [mm] | inhibition zone (IZ) [6] | inhibition zone (IZ) [7] | inhibition zone (IZ) [8] | inhibition zone (IZ) [9] [mm] | inhibition zone (IZ) [10] [mm] | inhibition zone (IZ) [11] | inhibition zone (IZ) [12] | inhibition zone (IZ) [13] [mm] | further results |
| --- | --- | --- | --- | --- | --- | --- | --- | --- | --- | --- | --- | --- | --- | --- |
| CC[C@H](C)N[C@H](C)[C@@H](O)c1ccccc1.Cl (mixture of isomers) | inactive | 10 | inactive | inactive | 10 | inactive | inactive | inactive | 10 | 10 | inactive | inactive | 10 | – |
| CN[C@@H]1[C@H](O[C@H]2[C@H](O[C@H]3[C@H](O)[C@@H](O)[C@H](N=C(N)N)[C@@H](O)[C@@H]3N=C(N)N)O[C@@H](C)[C@]2(O)C=O)O[C@@H](CO)[C@H](O)[C@H]1O [STREPTOMYCIN] | 30 mm | – | 20 mm | 30 mm | 26 | – | 22 mm | 30 mm | 30 | 18 | 14 mm | 30 mm | 30 | MIC [14]: 62.5 µg/mL (≈ 107 µM); MIC [15]: 6.25 µg/mL (≈ 10.7 µM); MIC [16]: 6.25 µg/mL (≈ 10.7 µM); MIC [17]: 25 µg/mL (≈ 43 µM); MIC [18]: 6.25 µg/mL (≈ 10.7 µM); MIC [19]: 6.25 µg/mL (≈ 10.7 µM); MIC [20]: 25 µg/mL (≈ 43 µM); MIC [21]: 6.25 µg/mL (≈ 10.7 µM); MIC [22]: 6.25 µg/mL (≈ 10.7 µM); MIC [23]: 25 µg/mL (≈ 43 µM); MIC [24]: 30 µg/mL (≈ 51.6 µM) |
| CC(=O)N1CCN(c2ccc(OCC3COC(Cn4ccnc4)(c4ccc(Cl)cc4Cl)O3)cc2)CC1 (centres undefined) [KETOCONAZOLE] | – | 26 | – | – | – | 28 mm | – | – | – | – | – | – | – | MIC [25]: 25 µg/mL (≈ 47 µM); MIC [26]: 25 µg/mL (≈ 47 µM) |
